HTR2A ag = agonists of mouse serotonin 5-HT2A receptor (HTR2A); activation, % at 7.6 µM; P35363; CHO-K1 mHTR2A beta-arrestin complementation, luminescence; percent of 30 µM serotonin response; 0.66% of 360,000 active;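 active = activation above a run cutoff, the mean activation of all tested compounds plus 3 SD, cut at about 14% in these data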
EBI2 block = blocks human EBI2 receptor beta-arrestin signaling; EBI2 beta-arrestin recruitment, luminescence, 7a,25-OHC stimulated; inhibition, % at 5 µM; 0.81% of 360,000 active; AID 651636; in the data active = inhibition above about 38%;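 note: enzyme fragment complementation signal reports receptor beta-arrestin coupling in cells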
Target sequence (P32249 whole entry, looked up, the tested form may be a part): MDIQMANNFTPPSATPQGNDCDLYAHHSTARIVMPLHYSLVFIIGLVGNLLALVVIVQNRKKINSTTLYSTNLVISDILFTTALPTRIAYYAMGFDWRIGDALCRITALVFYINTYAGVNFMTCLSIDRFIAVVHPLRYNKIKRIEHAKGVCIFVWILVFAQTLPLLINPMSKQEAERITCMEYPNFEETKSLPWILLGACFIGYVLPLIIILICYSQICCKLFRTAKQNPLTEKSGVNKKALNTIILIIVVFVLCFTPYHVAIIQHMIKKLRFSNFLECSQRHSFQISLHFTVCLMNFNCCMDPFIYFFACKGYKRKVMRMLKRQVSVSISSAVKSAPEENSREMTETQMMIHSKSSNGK
APJ ag = activates the human apelin receptor APJ | CHO-K1 APJ PathHunter beta-arrestin, luminescence; 0% DMSO wells, 100% apelin | activation, % at 20 µM | 0.11% of 330,000 active | P35414 | AID 2520;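 active = activation more than six SD over the plate average, tested at 20 µM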
Target sequence (P35414 whole entry, looked up): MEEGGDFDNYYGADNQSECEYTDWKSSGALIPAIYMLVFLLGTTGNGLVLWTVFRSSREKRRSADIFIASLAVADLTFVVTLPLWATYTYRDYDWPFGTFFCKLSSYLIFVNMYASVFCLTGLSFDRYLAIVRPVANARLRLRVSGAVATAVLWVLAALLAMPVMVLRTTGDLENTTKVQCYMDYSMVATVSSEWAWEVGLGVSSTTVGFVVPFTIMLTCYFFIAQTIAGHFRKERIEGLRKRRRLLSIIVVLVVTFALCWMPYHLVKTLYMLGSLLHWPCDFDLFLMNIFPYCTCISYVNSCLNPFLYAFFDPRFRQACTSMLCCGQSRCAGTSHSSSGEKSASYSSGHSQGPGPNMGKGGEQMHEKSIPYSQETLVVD
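Test system: CHO-K1 APJ beta-arrestin complementation cell line | Compound: Single test compound dose, 20 µM final, 1% DMSO | Incubation: Compound 90 min 25 °C, reagent 1 h | Measured by: beta-gal luminescence | Read-out basis: APJ–arrestin association signal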
CXCR6 block = blocks human CXCR6 beta-arrestin recruitment; CHO-K1 PathHunter CXCR6 beta-arrestin, luminescence; inhibition, % at 20 µM; 0.36% of 360,000 active; AID 602244; in the data active = inhibition above about 34%, passing the limit was not always enough;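 note: antagonist mode with CXCL16 agonist at 10 nM final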
APJ antagonist = APJ receptor antagonism; inhibition, % at 20 µM; 0.32% of 330,000 active; CHO-K1 APJ beta-arrestin complementation, luminescence; P35414;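 active = inhibition above about 40% at 20 µM, limit read from the data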;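 note: cells challenged with 10 nM apelin-13 agonist together with compound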
CCR6 antagonist = CCR6 (human) receptor antagonism. CHO-K1 CCR6 PathHunter beta-arrestin, luminescence, CCL20-stimulated. inhibition, % at 20 µM. 0.49% of 340,000 active. AID 493098;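 active = compounds whose inhibition of the agonist-driven luminescence signal at 20 µM reaches about 50%, limit read from the data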;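 note: cells stimulated with CCL20 at 14 nM final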
EBI2 antag conf = confirmation of human EBI2 receptor antagonists. shares compounds with EBI2 block. EBI2 beta-arrestin luminescence, 7a,25-OHC antagonism. inhibition, % at 5 µM. 29% of 2,400 active;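 active = inhibition of at least 50%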
EBI2 ag = counter-screen for EBI2 antagonists: EBI2 agonist activity; activation, % at 5 µM; shares compounds with EBI2 block; 2,400 tested, under 10 active; EBI2-expressing cells, agonist mode, luminescence, 60 min; 0% vehicle, 100% 7α,25-dihydroxycholesterol control;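 active = activation of at least 50%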
bGal counter = beta-galactosidase inhibition counter-screen; shares compounds with EBI2 block; purified beta-galactosidase, luminescent Galacton Star, 15 min; inhibition, % at 5 µM; 1% of 2,400 active; AID 652176;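 active = replicate-average signal at least 3 plate SD below neutral wells, shown as high inhibition, flagging enzyme-inhibiting false positives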;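 note: higher means stronger loss of beta-gal luminescence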
Of the large screens only hits and unclear results are named; the others gave an inactive call (follow-up assays come after a bar, where shown). In the library only some 2.2% were active in any assay of this set; here they are far more common.

Cc1ccc(NC(=O)c2ccc(CSc3ccccn3)cc2)cc1	EBI2 block 45.6 | EBI2 antag conf inactive | EBI2 ag inactive | bGal counter inactive
CCOC(=O)c1c(NC(=O)C2=C(C)NC(=S)NC2c2ccc(C)cc2)sc(C)c1C (stereo not given)	EBI2 block 92.3 | EBI2 antag conf inactive | EBI2 ag inactive | bGal counter inactive
CCCCCCCCCCCCCCCC(=O)NCCc1c[nH]c2ccccc12	none
O=C(c1ccc(F)cc1)C1CCN(C(=S)NCC2CCCO2)CC1 (stereo not given)	EBI2 block 51 | EBI2 antag conf inactive | EBI2 ag inactive | bGal counter inactive
CCOC(=O)c1ccc(-n2cnc(-c3ccc([N+](=O)[O-])cc3)c2)cc1	EBI2 block 50 (no result: APJ ag, APJ antagonist, CCR6 antagonist) | EBI2 antag conf inactive | EBI2 ag inactive | bGal counter inactive
Cc1cc(C)c(C)c(C(=O)CSc2nnc(-c3ccc4[nH]c(C)c(C)c4c3)o2)c1C	EBI2 block 52 | EBI2 antag conf 56 | EBI2 ag inactive | bGal counter inactive
ON=Cc1ccnc2ccccc12	none (no result: APJ ag, APJ antagonist, CCR6 antagonist)
COc1cc2c(cc1NC(=S)NC(=O)/C=C/c1ccc(OC)c(OC)c1)oc1ccccc12	none (no result: APJ ag, APJ antagonist)
COC(=O)CC(NS(=O)(=O)c1cccs1)c1ccc2c(c1)OCO2 (stereo not given)	none
COc1ccccc1N1CCN(C(=O)c2cc3cc(F)ccc3[nH]2)CC1	EBI2 block 87.1 | EBI2 antag conf 58.4 | EBI2 ag inactive | bGal counter inactive
COc1ccc(/C=C/c2c(-c3ccc(OC)cc3)sc3ccc(N4CCOCC4)cc23)cc1	EBI2 block 50.0 | EBI2 antag conf inactive | EBI2 ag inactive | bGal counter inactive
Cc1ccc(NC(=O)c2ccccc2)cc1	none
CC(=NCCc1c(C)[nH]c2ccc(OCc3ccccc3)cc12)C1=C(O)CC(c2ccccc2)CC1=O (stereo not given)	EBI2 block 46.4 | EBI2 antag conf inactive | EBI2 ag inactive | bGal counter inactive
O=C(/C=C/c1ccc(Cl)cc1)NCCSc1ccccc1	EBI2 block 60 | EBI2 antag conf inactive | EBI2 ag inactive | bGal counter inactive
Cc1cc(C)c(S(=O)(=O)N2CCN(C(=O)CCn3nc(C)c(C)c3C)CC2)c(C)c1	EBI2 block 47 | EBI2 antag conf inactive | EBI2 ag inactive | bGal counter inactive
COc1ccc(NC(=O)/C(C#N)=C/c2c(C)nn(-c3ccc(F)cc3)c2Cl)cc1Cl	EBI2 block 60 | EBI2 antag conf inactive | EBI2 ag inactive | bGal counter inactive
CN(c1ccc([N+](=O)[O-])cc1)c1cc2c(c3c1ccn3C)C1CCC2C1 (stereo not given)	none (no result: APJ ag, APJ antagonist, CCR6 antagonist)
O=S(=O)(NCCS(=O)(=O)N1CCN(c2ccc(F)cc2)CC1)c1ccc(F)cc1	none (no result: APJ ag, APJ antagonist, CCR6 antagonist)
NC(c1csc(Nc2ncccn2)n1)c1ccccc1Cl (stereo not given)	none (no result: APJ ag, APJ antagonist, CCR6 antagonist)
C=CCNc1nc(NCCOc2ccccc2Cl)c2sc(-c3ccccc3)cc2n1	EBI2 block 42 (no result: APJ ag, APJ antagonist, CCR6 antagonist) | EBI2 antag conf inactive | EBI2 ag inactive | bGal counter inactive
CCc1nc2ccc(C(=O)NCCOc3ccc(OC)cc3)cn2c1N(CC)Cc1ccc(OC)c(OC)c1	EBI2 block 58 (no result: APJ ag, APJ antagonist, CCR6 antagonist) | EBI2 antag conf inactive | EBI2 ag inactive | bGal counter inactive
C/C=C/c1cccc(-c2nc(C(=O)N3CCCCC3)cc3c2[C@@H](CCO)N(C(=O)NC(C)C)C3)c1	none (no result: APJ ag, APJ antagonist, CCR6 antagonist)
O=C(COc1ccc(Cl)cc1)c1ccc(O)cc1O	EBI2 block 44 | EBI2 antag conf inactive | EBI2 ag inactive | bGal counter inactive
CSc1ccc(/C=C/C(=O)Nc2ccccc2)cc1	none
CCNC(=O)C1CCCN(C(=O)Cc2cccs2)CC1 (stereo not given)	none (no result: APJ ag, APJ antagonist, CCR6 antagonist)
CCOc1ccc(NC(=S)N(CCCN2CCOCC2)Cc2cn(C)c3ccccc23)cc1	EBI2 block 44 | EBI2 antag conf inactive | EBI2 ag inactive | bGal counter inactive
CC(C)C1C(=O)N(Cc2cn(CC3CCCCC3)nn2)CCS(=O)(=O)N1Cc1ccc(-c2cccc(CO)c2)cc1 (stereo not given)	none (no result: APJ ag, APJ antagonist, CCR6 antagonist)
Cc1ccc(C(=O)N2CCN(Cc3nc4sc5c(c4c(=O)[nH]3)CCCC5)CC2)cc1	EBI2 block 44 | EBI2 antag conf inactive | EBI2 ag inactive | bGal counter inactive
CCCCCCCCN1C(=O)[C@H](CC(=O)NCCc2ccccc2OC)C[C@@]2(C(=O)OC)CC(C)(C)CC=C12	none (no result: APJ ag, CXCR6 block, APJ antagonist, CCR6 antagonist)
CCC(=NCCc1c(C)[nH]c2ccc(OC(F)(F)F)cc12)C1=C(O)CC(c2ccccc2)CC1=O (stereo not given)	none
O=C1CCCC2=C1C1(CCCCC1)N=C(Nc1nc3ccccc3o1)N2	EBI2 block 47 | EBI2 antag conf inactive | EBI2 ag inactive | bGal counter inactive
COc1ccccc1N1CCN(C(=O)c2cc3cc(Cl)ccc3[nH]2)CC1	EBI2 block 89.4 | EBI2 antag conf 72.8 | EBI2 ag inactive | bGal counter inactive
CC1C(=O)N(Cc2cn(CCC3OCCO3)nn2)CCS(=O)(=O)N1Cc1ccc(-c2ccc(Cl)cc2)cc1 (stereo not given)	none (no result: APJ ag, APJ antagonist, CCR6 antagonist)
COc1ccccc1C(=O)N1CCN(C(=O)c2oc3ccc(C)cc3c2C)CC1	EBI2 block 65 | EBI2 antag conf inactive | EBI2 ag inactive | bGal counter inactive
CCCCNC(=O)c1[nH]c(C2CCNCC2)nc1-c1cccc(C(F)(F)F)c1	none (no result: APJ ag, CXCR6 block, APJ antagonist, CCR6 antagonist)
O=C(c1cc2ccccc2o1)N1CCN(CCOc2ccccc2)CC1	EBI2 block 56 | EBI2 antag conf inactive | EBI2 ag inactive | bGal counter inactive
COc1ccccc1N1CCN(C(=O)c2cc3cc(C)ccc3[nH]2)CC1	EBI2 block 93.5 | EBI2 antag conf 80.1 | EBI2 ag inactive | bGal counter inactive
COc1ccc(S(=O)(=O)NC(=O)C2(C)CCN2C(=O)C2CC2)cc1 (stereo not given)	none (no result: APJ ag, APJ antagonist, CCR6 antagonist)
Cc1ccc(-c2csc(N3C(=N)SCC3=O)n2)cc1	none (no result: HTR2A ag, EBI2 block, CXCR6 block)
Cc1cccc(Oc2ncnc3oc(-c4ccccc4)cc23)c1C	EBI2 block 67 | EBI2 antag conf inactive | EBI2 ag inactive | bGal counter inactive
O=C(NNc1ccc(C2CCCCC2)cc1)C(O)(c1ccccc1)c1cccs1 (stereo not given)	EBI2 block 41 | EBI2 antag conf inactive | EBI2 ag inactive | bGal counter inactive
CC(C)(C)CC(C)(C)c1ccc(O)c(CN2CCN(CCC#N)CC2)c1	none

Compound activity as filed in PubChem BioAssay.
